In ChEMBL document CHEMBL1124808, “The synthesis and antiallergy activity of 1-(aryloxy)-4-(4-arylpiperazinyl)-2-butanol derivatives” (1990):

Assays:
Format in all cases: functional
Rattus norvegicus [1] = assay: Percent change in volume of foot edema of test compound to that of positive control was determined at a dose of 10 mg/kg in rat; -26/-62
Rattus norvegicus [2] = assay: Percent change in volume of foot edema of test compound to that of positive control was determined at a dose of 31.6 mg/kg in rat; -49/-78
Rattus norvegicus [3] = assay: Percent change in volume of foot edema of test compound to that of positive control was determined at a dose of 31.6 mg/kg in rat; -23/-81
Rattus norvegicus [4] = assay: Percent change in volume of foot edema of test compound to that of positive control was determined at a dose of 10 mg/kg in rat; +22/-73
Rattus norvegicus [5] = assay: Percent change in volume of foot edema of test compound to that of positive control was determined at a dose of 31.6 mg/kg in rat; -79/-65
Rattus norvegicus [6] = assay: Percent change in volume of foot edema of test compound to that of positive control was determined at a dose of 3.16 mg/kg in rat; -34/-79
Rattus norvegicus [7] = assay: Percent change in volume of foot edema of test compound to that of positive control was determined at a dose of 31.6 mg/kg in rat; -85/-82
Rattus norvegicus [8] = assay: Percent change in volume of foot edema of test compound to that of positive control was determined at a dose of 10 mg/kg in rat; -50/-80
Rattus norvegicus [9] = assay: Percent change in volume of foot edema of test compound to that of positive control was determined at a dose of 31.6 mg/kg in rat; -35/-69
Rattus norvegicus [10] = assay: Percent change in volume of foot edema of test compound to that of positive control was determined at a dose of 31.6 mg/kg in rat; -65/-69
Rattus norvegicus [11] = assay: Percent change in volume of foot edema of test compound to that of positive control was determined at a dose of 10 mg/kg in rat; -29/-62
Rattus norvegicus [12] = assay: Percent change in volume of foot edema of test compound to that of positive control was determined at a dose of 10 mg/kg in rat; -56/-69
Rattus norvegicus [13] = assay: Percent change in volume of foot edema of test compound to that of positive control was determined at a dose of 3.16 mg/kg in rat; -9/-69
Rattus norvegicus [14] = assay: Percent change in volume of foot edema of test compound to that of positive control was determined at a dose of 31.6 mg/kg in rat; -82/69
Rattus norvegicus [15] = assay: Percent change in volume of foot edema of test compound to that of positive control was determined at a dose of 10 mg/kg in rat; +3/-73
Rattus norvegicus [16] = assay: Percent change in volume of foot edema of test compound to that of positive control was determined at a dose of 31.6 mg/kg in rat; -69/-78
Rattus norvegicus [17] = assay: Percent change in volume of foot edema of test compound to that of positive control was determined at a dose of 10 mg/kg in rat; -38/-69
Rattus norvegicus [18] = assay: Percent change in volume of foot edema of test compound to that of positive control was determined at a dose of 31.6 mg/kg in rat; -73/-68
Rattus norvegicus [19] = assay: Percent change in volume of foot edema of test compound to that of positive control was determined at a dose of 3.16 mg/kg in rat; -13/-73
Rattus norvegicus [20] = assay: Percent change in volume of foot edema of test compound to that of positive control was determined at a dose of 31.6 mg/kg in rat; -30/-81
Rattus norvegicus [21] = assay: Percent change in volume of foot edema of test compound to that of positive control was determined at a dose of 31.6 mg/kg in rat; +7/-47
Rattus norvegicus [22] = assay: Percent change in volume of foot edema of test compound to that of positive control was determined at a dose of 3.16 mg/kg in rat; -18/-77
Rattus norvegicus [23] = assay: Percent change in volume of foot edema of test compound to that of positive control was determined at a dose of 10 mg/kg in rat; -53/-77
Rattus norvegicus [24] = assay: Percent change in volume of foot edema of test compound to that of positive control was determined at a dose of 31.6 mg/kg in rat; -88/-63
Rattus norvegicus [25] = assay: Percent change in volume of foot edema of test compound to that of positive control was determined at a dose of 31.6 mg/kg in rat; -80/-83
Rattus norvegicus [26] = assay: Percent change in volume of foot edema of test compound to that of positive control was determined at a dose of 10 mg/kg in rat; -36/-65
Rattus norvegicus [27] = assay: Percent change in volume of foot edema of test compound to that of positive control was determined at a dose of 31.6 mg/kg in rat; -69/-69
Rattus norvegicus [28] = assay: Percent change in volume of foot edema of test compound to that of positive control was determined at a dose of 10 mg/kg in rat; -14/-62
Rattus norvegicus [29] = assay: Percent change in volume of foot edema of test compound to that of positive control was determined at a dose of 31.6 mg/kg in rat; -67/-63
Rattus norvegicus [30] = assay: Percent change in volume of foot edema of test compound to that of positive control was determined at a dose of 10 mg/kg in rat; -34/-77
Cavia porcellus = species on record: Cavia porcellus; assay: Dose that protects 50% of guinea pig from collapse was determined in guinea pig anaphylaxis assay; details: read-out: PD50
Summary of the method: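 Guinea pigs dosed by gavage (10 mL/kg) with compound in 0.5% Tween 80/water; reference theophylline 100 mg/kg po. At 1–24 h, exposed in chamber to aerosolized 1% (w/v) egg albumin at 10 L air/min for up to 5 min; protected if no collapse within 5 min. PD50 by Litchfield and Wilcoxon.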

Rattus norvegicus [31] = assay: Percent change in volume of foot edema of test compound to that of positive control was determined at a dose of 31.6 mg/kg in rat; -15/-60

## OC(CCN1CCN(c2ccccc2)CC1)COc1cccc(C(F)(F)F)c1 (stereo not drawn)
Rattus norvegicus [1]
  PFA: -26
Rattus norvegicus [2]
  PFA: -49

## OC(COc1ccccc1)CN1CCN(c2ccccc2)CC1 (stereo not drawn)
Rattus norvegicus [3]
  PFA: -23

## COc1ccccc1N1CCN(CCC(O)COc2ccccc2)CC1 (stereo not drawn)
Rattus norvegicus [4]
  PFA: 22
Rattus norvegicus [5]
  PFA: -79

## Cc1ccc(N2CCN(CCC(O)COc3ccccc3)CC2)cc1 (stereo not drawn)
Rattus norvegicus [6]
  PFA: -34
Rattus norvegicus [7]
  PFA: -85
Rattus norvegicus [8]
  PFA: -50

## OC(CCN1CCN(c2ccccc2)CC1)COc1cccc2ccccc12 (stereo not drawn)
Rattus norvegicus [9]
  PFA: -35

## OC(CCN1CCN(c2ccccc2)CC1)COc1ccc(-c2ccccc2)cc1 (stereo not drawn)
Rattus norvegicus [10]
  PFA: -65
Rattus norvegicus [11]
  PFA: -29

## NC(=O)c1ccc(OCC(O)CCN2CCN(c3ccc(F)cc3)CC2)cc1 (stereo not drawn)
Rattus norvegicus [12]
  PFA: -56
Rattus norvegicus [13]
  PFA: -9
Rattus norvegicus [14]
  PFA: -82

## COc1cccc(N2CCN(CCC(O)COc3ccccc3)CC2)c1 (stereo not drawn)
Rattus norvegicus [15]
  PFA: 3
Rattus norvegicus [16]
  PFA: -69

## NC(=O)c1ccc(OCC(O)CCN2CCN(c3ccccn3)CC2)cc1 (stereo not drawn)
Rattus norvegicus [17]
  PFA: -38
Rattus norvegicus [18]
  PFA: -73
Rattus norvegicus [19]
  PFA: -13

## OC(CCN1CC=C(c2ccccc2)CC1)COc1ccccc1 (stereo not drawn)
Rattus norvegicus [20]
  PFA: -30

## OC(CCN1CCc2ccccc2C1)COc1ccccc1 (stereo not drawn)
Rattus norvegicus [21]
  PFA: 7

## OC(CCN1CCN(c2ccc(F)cc2)CC1)COc1ccccc1 (stereo not drawn)
Rattus norvegicus [22]
  PFA: -18
Rattus norvegicus [23]
  PFA: -53
Rattus norvegicus [24]
  PFA: -88

## CC(=O)c1ccc(N2CCN(CCC(O)COc3ccccc3)CC2)cc1 (stereo not drawn)
Rattus norvegicus [25]
  PFA: -80
Rattus norvegicus [26]
  PFA: -36

## COc1ccccc1OCC(O)CCN1CCN(c2ccccc2)CC1 (stereo not drawn)
Rattus norvegicus [27]
  PFA: -69
Rattus norvegicus [28]
  PFA: -14

## COc1ccc(N2CCN(CCC(O)COc3ccccc3)CC2)cc1 (stereo not drawn)
Rattus norvegicus [29]
  PFA: -67
Rattus norvegicus [30]
  PFA: -34

## CN(C)CCOC(c1ccccc1)c1ccccc1 [DIPHENHYDRAMINE]
Cavia porcellus
  ED50: 23.3 mg/kg
Rattus norvegicus [31]
  PFA: -15

## Cn1c(=O)c2nc[nH]c2n(C)c1=O.O [THEOPHYLLINE]
Cavia porcellus
  ED50: 75 mg/kg
